The text below walks through data of ChEMBL document CHEMBL1130071, “Pyrrolomorphinans as delta opioid receptor antagonists. The role of steric hindrance in conferring selectivity” (J Med Chem, 1997).

Test [1] deals with Delta-type opioid receptor (Homo sapiens) (UniProt P41143). Description: Selectivity ratio measured as the mu Ki to that of delta Ki values. In a few lines:
(§1)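 Ki selectivity ratio = Ki at κ or μ (ICR mouse brain membranes, [3H]U69593 or [3H]DAMGO) divided by Ki at δ ([3H]naltrindole competition).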

The target is the same in test [2]. Description: Selectivity ratio measured as the kappa Ki to that of delta Ki values. The method in brief:
as §1

Test [3] concerns the target Delta-type opioid receptor (Mus musculus, UniProt P32300). Description: Binding affinity against Opioid receptor delta 1 receptor binding in ICR mouse brain membranes using the radioligand [3H]naltrindole. Format: cell membranes, Membrane. In a few lines: (§2)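 Competition binding on ICR mouse brain membranes using selective radioligands: [3H]naltrindole (δ), [3H]DAMGO (μ), [3H]U69593 (κ). Ki reported as mean ± SEM of at least three determinations.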

In test [4] the target is Mu-type opioid receptor (Homo sapiens) (UniProt P35372). Description: Selectivity ratio measured as the delta IC50 to that of mu IC50 values. It is filed as functional.
In test [5] the target is Kappa-type opioid receptor (Mus musculus, UniProt P33534). Description: Binding affinity against Opioid receptor kappa 1 binding in ICR mouse brain membranes using the radioligand [3H]U-69593. Format: cell membranes, Membrane. The method in brief: as §2
Test [6] has as its target Mu-type opioid receptor (Cavia porcellus) (UniProt P97266). Description: Agonist activity against guinea pig ileum Opioid receptor mu 1. It is filed as functional, tissue-based. The method in brief:
(§3)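 Agonist activity in MVD or GPI preparations; ligands that were not full agonists tested at 1 µM, activity expressed as percent of maximal response.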

The target of test [7] is Kappa-type opioid receptor (Cavia porcellus) (UniProt P41144). Description: Agonist activity against guinea pig ileum kappa receptor relative to ethylketazocine. It is filed as functional, tissue-based. The method in brief: as §3
The target in another test is Mu-type opioid receptor (Mus musculus, UniProt P42866). Description: Binding affinity against Opioid receptor mu 1 binding in ICR mouse brain membranes using the radioligand [3H][Ala2,Glyol5]enkephalin. It is filed as cell membranes, Membrane. In a few lines: as §2
The target of test [8] is Kappa-type opioid receptor (Homo sapiens) (UniProt P41145). Description: Selectivity ratio measured as the delta IC50 to that of kappa IC50 values. It is filed as functional.
Test [9] concerns the target Delta-type opioid receptor (Mus musculus) (UniProt P32300). Description: Agonist activity in mouse vas deferens assay relative to DADLE. It is filed as functional, tissue-based. The method in brief: as §3
Test [10] addresses Mu-type opioid receptor (Cavia porcellus) (UniProt P97266). Description: Activity against mu receptor on electrically stimulated guinea pig ileum using morphine as the standard agonist (Opioid receptor mu 1). It is filed as functional, tissue-based. The method in brief:
(§4)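 Antagonist test in electrically stimulated smooth muscle, DADLE in MVD, morphine or ethylketazocine in GPI: ligand (100 nM) preincubated with the preparation 15 min before agonist testing. IC50 ratio = agonist IC50 with test compound / control IC50 in same preparation; Ke = [antagonist]/(IC50 ratio − 1).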

The target of test [11] is Kappa-type opioid receptor (Cavia porcellus) (UniProt P41144). Description: Activity against Opioid receptor kappa 1 on electrically stimulated guinea pig ileum using ethylketazocine as the standard agonist. Format: functional, tissue-based. The method in brief: as §4
Test [12] has as its target Delta-type opioid receptor (Mus musculus) (UniProt P32300). Description: Activity against Opioid receptor delta 1 on electrically stimulated mouse vas deferens using DADLE as agonist. It is filed as functional, tissue-based. The method in brief:
as §4

The target of test [13] is Mu-type opioid receptor (Cavia porcellus) (UniProt P97266). Description: Agonist guinea pig ileum (Opioid receptor mu 1). It is filed as functional, tissue-based. In a few lines:
as §3

Test [14] has the same target. Description: Agonist guinea pig ileum. Format: functional, tissue-based. The method in brief:
as §3

pKi: −log10 of the molar value.

For orientation: pKi means the negative decadic logarithm of the Ki, by convention in mol/L. Higher therefore signals a low Ki.

Chain of Mu-type opioid receptor (Cavia porcellus) (P97266 whole entry): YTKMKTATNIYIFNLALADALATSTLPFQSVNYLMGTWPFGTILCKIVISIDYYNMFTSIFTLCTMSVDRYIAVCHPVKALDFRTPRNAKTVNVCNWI
Chain of Kappa-type opioid receptor (Homo sapiens) (P41145 whole entry): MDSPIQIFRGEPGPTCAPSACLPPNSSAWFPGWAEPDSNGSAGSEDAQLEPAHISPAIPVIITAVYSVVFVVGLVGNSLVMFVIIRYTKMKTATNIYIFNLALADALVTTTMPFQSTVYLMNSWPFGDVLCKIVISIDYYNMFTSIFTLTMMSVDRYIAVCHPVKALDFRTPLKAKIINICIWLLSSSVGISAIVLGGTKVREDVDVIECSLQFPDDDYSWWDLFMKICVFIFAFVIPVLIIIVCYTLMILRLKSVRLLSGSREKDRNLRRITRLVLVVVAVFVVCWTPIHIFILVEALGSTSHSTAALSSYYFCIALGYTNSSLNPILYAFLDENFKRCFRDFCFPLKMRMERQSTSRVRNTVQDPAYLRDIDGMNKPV
Chain of Mu-type opioid receptor (P42866 whole entry): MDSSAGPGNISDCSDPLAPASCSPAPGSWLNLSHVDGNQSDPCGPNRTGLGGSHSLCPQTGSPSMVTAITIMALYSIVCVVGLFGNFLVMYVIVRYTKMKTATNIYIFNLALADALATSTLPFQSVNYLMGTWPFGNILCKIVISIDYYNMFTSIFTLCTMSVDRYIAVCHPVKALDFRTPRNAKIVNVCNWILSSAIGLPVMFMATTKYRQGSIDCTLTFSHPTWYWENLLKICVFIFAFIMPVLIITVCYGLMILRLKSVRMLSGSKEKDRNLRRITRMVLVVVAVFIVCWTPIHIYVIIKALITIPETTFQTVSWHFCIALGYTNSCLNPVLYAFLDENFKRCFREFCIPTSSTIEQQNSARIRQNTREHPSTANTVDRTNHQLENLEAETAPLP
Chain of Delta-type opioid receptor (Homo sapiens) (P41143 whole entry): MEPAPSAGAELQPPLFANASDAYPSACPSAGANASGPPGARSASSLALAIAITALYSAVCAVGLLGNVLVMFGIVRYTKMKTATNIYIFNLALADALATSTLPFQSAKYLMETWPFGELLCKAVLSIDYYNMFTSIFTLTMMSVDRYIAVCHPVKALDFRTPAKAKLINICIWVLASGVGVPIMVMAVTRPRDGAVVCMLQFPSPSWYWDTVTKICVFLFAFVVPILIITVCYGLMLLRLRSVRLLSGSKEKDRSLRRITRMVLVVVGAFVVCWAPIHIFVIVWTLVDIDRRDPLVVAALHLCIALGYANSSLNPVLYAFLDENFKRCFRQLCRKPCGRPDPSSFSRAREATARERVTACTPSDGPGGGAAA
Chain of Mu-type opioid receptor (Homo sapiens) (P35372 whole entry): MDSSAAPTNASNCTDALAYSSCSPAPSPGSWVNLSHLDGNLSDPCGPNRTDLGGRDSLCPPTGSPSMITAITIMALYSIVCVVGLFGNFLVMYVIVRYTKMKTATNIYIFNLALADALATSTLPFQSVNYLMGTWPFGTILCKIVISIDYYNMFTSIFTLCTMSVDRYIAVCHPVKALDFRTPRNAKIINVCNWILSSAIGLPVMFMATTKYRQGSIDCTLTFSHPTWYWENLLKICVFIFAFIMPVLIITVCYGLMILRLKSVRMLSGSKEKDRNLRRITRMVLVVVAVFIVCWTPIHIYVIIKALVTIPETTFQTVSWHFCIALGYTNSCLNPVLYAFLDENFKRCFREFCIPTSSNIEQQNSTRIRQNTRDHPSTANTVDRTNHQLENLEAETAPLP
Chain of Delta-type opioid receptor (Mus musculus) (P32300 whole entry): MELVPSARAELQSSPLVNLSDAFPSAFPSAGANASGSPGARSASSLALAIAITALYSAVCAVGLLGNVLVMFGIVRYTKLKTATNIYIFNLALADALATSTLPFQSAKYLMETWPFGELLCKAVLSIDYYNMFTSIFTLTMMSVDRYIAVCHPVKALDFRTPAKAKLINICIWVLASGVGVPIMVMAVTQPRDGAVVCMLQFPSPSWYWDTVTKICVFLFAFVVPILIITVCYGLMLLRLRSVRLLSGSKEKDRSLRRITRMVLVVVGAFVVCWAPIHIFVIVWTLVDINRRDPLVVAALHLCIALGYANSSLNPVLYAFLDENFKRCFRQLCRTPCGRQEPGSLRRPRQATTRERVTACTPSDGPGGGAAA
Chain of Delta-type opioid receptor (P32300 whole entry): as above
Chain of Kappa-type opioid receptor (Cavia porcellus) (P41144 whole entry): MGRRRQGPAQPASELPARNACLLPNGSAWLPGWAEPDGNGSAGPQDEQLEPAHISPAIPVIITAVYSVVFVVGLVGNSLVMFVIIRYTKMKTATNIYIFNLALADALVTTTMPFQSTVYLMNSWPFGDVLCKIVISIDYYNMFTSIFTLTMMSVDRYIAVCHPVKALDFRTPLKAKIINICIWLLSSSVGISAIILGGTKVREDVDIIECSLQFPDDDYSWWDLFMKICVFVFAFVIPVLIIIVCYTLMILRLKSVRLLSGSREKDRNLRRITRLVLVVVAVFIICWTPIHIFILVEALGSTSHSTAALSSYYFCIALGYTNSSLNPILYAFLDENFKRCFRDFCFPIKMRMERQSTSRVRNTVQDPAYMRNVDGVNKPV
Chain of Kappa-type opioid receptor (P33534 whole entry): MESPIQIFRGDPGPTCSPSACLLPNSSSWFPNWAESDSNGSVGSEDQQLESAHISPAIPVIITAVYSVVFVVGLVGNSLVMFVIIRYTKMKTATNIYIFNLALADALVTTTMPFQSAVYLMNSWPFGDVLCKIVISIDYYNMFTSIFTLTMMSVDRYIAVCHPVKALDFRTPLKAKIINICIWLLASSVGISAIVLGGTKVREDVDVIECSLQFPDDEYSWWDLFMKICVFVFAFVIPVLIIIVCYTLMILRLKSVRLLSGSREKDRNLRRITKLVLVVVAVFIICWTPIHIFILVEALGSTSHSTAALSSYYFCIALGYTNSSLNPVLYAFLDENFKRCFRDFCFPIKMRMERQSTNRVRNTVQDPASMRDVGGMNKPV

Regarding `Oc1ccc2c3c1O[C@H]1c4[nH]cc(-c5ccccc5)c4C[C@@]4(O)C(C2)N(CC2CC2)CCC314` (stereo not given in full), the Selectivity ratio in [1] was found to be 7.8; in [2] it was 16.7; in test [4], 0.7; in [8] it was 0.7. In addition, the negative logarithm of the Ki (pKi) was 8.57 in test [3], 7.35 in [5] and 7.68 on Mu-type opioid receptor. For the same molecule, the IC50 ratio in [6] amounted to 2.3; in test [7] it was 2.1; in test [9] it was 1.5.
As for `Cn1c2c(c3c1[C@@H]1Oc4c(O)ccc5c4C14CCN(CC1CC1)C(C5)[C@]4(O)C3)CCCC2` (stereo not given in full), the Ke in test [10] came to 158 nM; in test [11], 254 nM.
For `O=C1/C(=C/c2ccccc2)C[C@@]2(O)[C@H]3Cc4ccc(O)c5c4[C@@]2(CCN3CC2CC2)[C@H]1O5`, the Selectivity ratio was 2.7 in test [4] and 18 in test [8].
With `CCCCc1c(C)[nH]c2c1C[C@@]1(O)C3Cc4ccc(O)c5c4C1(CCN3CC1CC1)[C@H]2O5` (stereo not given in full), the Selectivity ratio was found to be 4.8 in test [1], 3.3 in test [2], 8 in test [4] and 17 in [8]. In addition, the results for the pKi (in test [3]; in test [5]; at Mu-type opioid receptor) were 7.92, 7.41 and 7.24, respectively. Also, the IC50 ratio is 2.1 in test [6], 0.95 in test [7] and 16.8 in test [9]. The molecule also showed a Ke in test [12] of 6.7 nM.
`Cc1[nH]c2c(c1Cc1ccccc1)C[C@@]1(O)C3Cc4ccc(O)c5c4C1(CCN3CC1CC1)[C@H]2O5` (stereo not given in full): the Selectivity ratio was determined as 80 in [1], 117 in test [2], 50 in test [4] and 50 in [8]. In addition, the figures for the pKi (in test [3]; in [5]; at Mu-type opioid receptor) were 9.46, 7.39 and 7.55, respectively. The results for the IC50 ratio in test [6], in [7] and in test [9] were 1.3, 1.3 and 50, respectively. The Ke in test [12] worked out at 2.1 nM.
As to `Oc1ccc2c3c1O[C@H]1c4[nH]c5ccccc5c4C[C@@]4(O)[C@@H](C2)N(CC2CC2)CC[C@]314` [NALTRINDOLE], the negative logarithm of the Ki (pKi) in [3] was 10.40; in test [5] it was 6.45; on Mu-type opioid receptor it was 8.21.
For the molecule `Oc1ccc2c3c1O[C@H]1c4[nH]ccc4C[C@@]4(O)C(C2)N(CC2CC2)CCC314` (stereo not given in full), the Ke in test [10] was determined as 0.65 nM; in [11], 3.2 nM; in test [12] it was 3.2 nM. For the same molecule, the Selectivity ratio is 0.03 in [4] and 0.17 in test [8].
In the case of `CC(C)Cc1[nH]c2c(c1-c1ccccc1)C[C@@]1(O)C3Cc4ccc(O)c5c4C1(CCN3CC1CC1)[C@H]2O5` (stereo not given in full), the Selectivity ratio in [4] and in test [8] was 0.2 throughout. Further, the IC50 ratio in [6] was determined as 4.1; in test [7], 1.3; in test [9], 0.76.
For `Cc1[nH]c2c(c1-c1ccccc1)C[C@@]1(O)C3Cc4ccc(O)c5c4C1(CCN3CC1CC1)[C@H]2O5` (stereo not given in full), the Selectivity ratio in test [4] and in [8] was 1.6 each time. For the same molecule, the IC50 ratio in [6] is 0.9; in test [7], 0.98; in test [9], 1.6.
Regarding `Cc1[nH]c2c(c1C)C[C@@]1(O)C3Cc4ccc(O)c5c4C1(CCN3CC1CC1)[C@H]2O5` (stereo not given in full), the Selectivity ratio in [1] worked out at 95; in test [2] it was 53.7; in test [4], 5; in test [8] it was 7. The pKi is 9.39 in test [3], 7.66 in test [5] and 7.41 at Mu-type opioid receptor. Further, the IC50 ratio in test [6] was found to be 1.5; in test [7] it was 1.4; in test [9], 7.7. In [12], this molecule showed a Ke of 14.8 nM.
`Cc1c(CC(C)C)[nH]c2c1C[C@@]1(O)C3Cc4ccc(O)c5c4C1(CCN3CC1CC1)[C@H]2O5` (stereo not given in full): the IC50 ratio in test [6] is 380; in [7], 380; in test [9] it was 32. In addition, the Ke in [12] came out at 3.3 nM.
Take `CCCCc1c(CC(C)C)[nH]c2c1C[C@@]1(O)C3Cc4ccc(O)c5c4C1(CCN3CC1CC1)[C@H]2O5` (stereo not given in full): the Selectivity ratio in test [4] and in [8] was 10 each time. In addition, the values for the IC50 ratio in [6], in test [7] and in test [9] were 0.76, 0.99 and 9.8, respectively. In test [12], this molecule registered a Ke of 11.4 nM.
In the case of `Oc1ccc2c3c1O[C@H]1c4[nH]c(-c5ccccc5)c(-c5ccccc5)c4C[C@@]4(O)C(C2)N(CC2CC2)CCC314` (stereo not given in full), the figures for the IC50 ratio in test [13], in test [9] and in [14] were 1.2, 1.4 and 1.1, respectively. The Selectivity ratio in [4] and in test [8] was 1 each time.
